Compound activity: PubChem, several laboratories
Shown are actives, neighbours in structure and some others; about 4.8% of the full set was active somewhere.
UCH37 inh – blocks the human deubiquitinase UCH37; purified proteasome/UCH37, Ub-AMC cleavage fluorescence; Q9Y5K5; 330,000 compounds, 0.33% hits; inhibition, % (no concentration beside the values);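 active = mean inhibition over replicate wells above about 20%, limit read from the data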;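 note: 0% = compound-free wells with enzyme and 100% = wells lacking proteasome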
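Signal – fluorescence, ex 355 nm, em 460 nm · System – Proteasome-bound UCH37 · Input – 0.15 nM proteasome as dispensed · Timing – 30 min preincubation with enzyme, 25 min cleavage at room temperature · Read-out basis – percent inhibition of cleavage signal versus uninhibited and no-proteasome wells · Medium – Tris-HCl pH 7.4 with ATP-MgCl2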
NR3A LBD binder – modulates the human NR3A ligand-binding domain; NR3A LBD differential scanning fluorimetry, Tm shift; 0% = protein alone, 100% = glycine-bound protein; 340,000 compounds, 2.5% hits; Tm shift relative to glycine control, % at 25 µM; AID 1259313;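 active = melting temperature shift of at least 10% of the positive control shift, at one fixed dose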
PAFAH2 FP inh – inhibitors of human PAFAH2. Q99487. recombinant PAFAH2, FP-rhodamine activity probe, fluorescence polarization. inhibition, % at 3.39 µM. 340,000 compounds, 0.99% hits;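 active = inhibition above the mean over all tested compounds plus 3 SD, cut at about 30% in these data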;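 note: inhibitors block probe labeling of enzyme so polarization drops; 0% = enzyme with DMSO and 100% = wells lacking PAFAH2 protein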
PAFAH1B2 inh – PAFAH1B2 (human) inhibition; recombinant PAFAH1B2, FP-rhodamine activity probe, fluorescence polarization; P68402; inhibition, % at 3.39 µM; 340,000 compounds, 1.2% hits;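 active = inhibition above the mean of all tested compounds plus 3 SD, cut at about 24% in these data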;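 note: 0% = enzyme with DMSO and 100% = wells lacking PAFAH1B2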
PAFAH1B3 inh – blocks human PAF acetylhydrolase 1B catalytic subunit 3; 340,000 compounds, 0.28% hits; inhibition, % at 3.39 µM; recombinant PAFAH1B3, FP-rhodamine probe, fluorescence polarization; Q15102; AID 492972;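 active = inhibition above the screen-wide average of all tested compounds plus 3 SD, cut at about 25% in these data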;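 note: 0% = enzyme with DMSO only and 100% = wells lacking PAFAH1B3 protein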
Target sequence (Q15102 whole entry, looked up): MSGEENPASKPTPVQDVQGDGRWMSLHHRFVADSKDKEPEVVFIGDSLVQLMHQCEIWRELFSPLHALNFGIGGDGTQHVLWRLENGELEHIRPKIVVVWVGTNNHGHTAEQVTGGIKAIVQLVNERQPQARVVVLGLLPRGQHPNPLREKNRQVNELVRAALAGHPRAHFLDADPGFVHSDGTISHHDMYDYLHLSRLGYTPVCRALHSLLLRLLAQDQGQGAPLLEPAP
pPAFAH inh – pPAFAH (human) enzyme inhibition; AID 463082; recombinant pPAFAH, FP-rhodamine probe fluorescence polarization; inhibition, % at 3.39 µM; Q13093; 330,000 compounds, 1.5% hits;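 active = inhibition above the mean inhibition across the screen plus 3 SD, cut at about 25% in these data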;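 note: inhibitors block binding of the rhodamine activity-based probe so polarization drops; 0% = enzyme with DMSO and 100% = wells lacking pPAFAH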
Target sequence (Q13093 whole entry, looked up): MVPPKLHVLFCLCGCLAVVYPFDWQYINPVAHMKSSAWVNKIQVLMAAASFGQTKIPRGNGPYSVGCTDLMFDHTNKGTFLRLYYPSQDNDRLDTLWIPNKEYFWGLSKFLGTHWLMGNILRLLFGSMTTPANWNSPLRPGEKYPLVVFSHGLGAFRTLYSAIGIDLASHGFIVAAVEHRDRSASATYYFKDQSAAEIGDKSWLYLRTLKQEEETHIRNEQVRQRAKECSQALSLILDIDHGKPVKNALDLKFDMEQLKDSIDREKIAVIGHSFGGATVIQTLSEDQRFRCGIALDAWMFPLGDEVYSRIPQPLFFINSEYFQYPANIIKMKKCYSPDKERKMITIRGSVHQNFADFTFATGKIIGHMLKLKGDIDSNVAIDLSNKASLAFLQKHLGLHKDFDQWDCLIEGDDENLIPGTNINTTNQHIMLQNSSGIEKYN
PAFAH1B3 confirm – PAFAH1B3 (human) inhibition, confirmed; inhibition, % at 3.39 µM; recombinant PAFAH1B3, FP-Rh activity-based probe, fluorescence polarization; shares compounds with PAFAH1B3 inh; AID 493032; 390 compounds, 30% hits;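 active = average inhibition over triplicate runs above the hit cutoff set in the earlier primary screen, cut at about 25% in these data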;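 note: 0% = enzyme with DMSO and 100% = wells lacking PAFAH1B3 protein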
UCH37 reconfirm – reconfirmed inhibitor of human deubiquitinase UCH37; 480 compounds, 27% hits; shares compounds with UCH37 inh; AID 624100; Proteasome-bound UCH37, Ub-AMC cleavage fluorescence; inhibition, % at 20 µM;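 active = average inhibition over replicates above about 50%, so the earlier screening hit is confirmed, limit read from the data; inactive = the rest, counted as false positives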;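 note: based on cleavage rate fitted by regression over a 30 min kinetic read; 0% = proteasome plus Ub-AMC and 100% = Ub-AMC without proteasome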
* hit, by the source's call; i = inactive; nt = not tested or not shown; ! = not confirmed by another sample.

SMILES | UCH37 inh | NR3A LBD binder | PAFAH2 FP inh | PAFAH1B2 inh | PAFAH1B3 inh | pPAFAH inh | PAFAH1B3 confirm | others
O=C(NN=C/C=C/c1ccccc1)c1cnccn1 | 12 | nt | nt | nt | nt | nt | nt
O=[N+]([O-])c1ccc(C=NN2CCN(c3ccncc3S(=O)(=O)N3CCCCC3)CC2)cc1 | 3 | nt | nt | nt | nt | nt | nt
COc1ccc(N2CS(=O)CC2=O)cc1 (centres undefined) | 5 | -1 | 0 | 3 | 43* | 1 | 5
O=c1cc(CCl)nc2sc3ccccc3n12 | 0 | 0 | -1 | -3 | 60* | 7 | 73*
Cc1ccc(-n2[nH]c(C)c(/C=N/NC(=O)c3ccc(O)cc3O)c2=O)cc1 | nt | 13* | 7 | 14 | 27* | 13 | 14
NS(=O)(=O)c1ccc(-c2ccc(/C=C3\NC(=S)NC3=O)o2)cc1 | nt | -8 | -2 | 3 | 34* | 15 | 12
CCS(=O)(=O)Nc1cccc(C(=O)O)c1 | 2 | 5 | nt | nt | nt | 3 | nt
COCC(C)OC(=O)c1c(N)n(CC(C)C)c2nc3ccccc3nc12 (centres undefined) | i | 2 | -13 | 0 | 35* | 1 | 5
CCCS(=O)(=O)c1c(S(=O)(=O)CCC)c2c(C)cccn2c1C(=O)N/N=C/c1cc(O)cc(O)c1 | nt | -8 | 2 | -2 | 27* | 15 | 11
O=c1cc[nH]c2c1ccc1c(=O)cc[nH]c12 | -135 | -2 | 1 | 9 | 31* | 12 | 80*
On1nnc2c3ccccc3c3ccccc3c21 | 3 | 1 | 3 | 10 | 38* | 3 | 42*
CC(C)(C)NCC(O)COc1cccc2c1C[C@H](O)[C@H](O)C2 (some centres undefined) | 0 | -3 | -4 | -7 | 33* | 1 | 9
CC1CCC2(CC1)NC(=O)N(CC(=O)N1CCN(C(=O)c3ccco3)CC1)C2=O (centres undefined) | 2 | 2 | 1 | -3 | 8 | -1 | nt
O=Nc1c(O)[nH]c2ccc(Cl)cc12 | nt | 0 | 5 | 16 | 26* | 6 | 34*
COc1ccc(N2CC(C(=O)O)CC2=O)cc1 (centres undefined) | 2 | 2 | -9 | 2 | 0 | -1 | nt
COCCCNC(=S)N1CCCN(c2nc3cc(C)c(C)cc3cc2C#N)CC1 | -44 | -8 | 2 | 10 | 26* | -1 | 4
OCC#Cc1ncc(C(F)(F)F)cc1Cl | 4 | 0 | -3 | 1 | 28* | 4 | 25
O=C(CN1CCCc2ccccc21)N/N=C/c1c(O)ccc2ccccc12 | nt | 9 | 22 | 13 | 31* | 12 | 14
CC(=O)c1ccc(NC(=O)CNC2CCCCC2)cc1 | 4 | 0 | 22 | 16 | 30* | -11 | 6
CC(=O)c1c(C)[nH]c(C(=O)Nc2ccc(Cl)c(S(=O)(=O)N3CCOCC3)c2)c1C | 4 | -6 | 2 | 8 | 28* | -3 | 5
CC(=O)SCCC(=O)Nc1ccccc1 | 3 | 1 | -3 | 1 | 26* | 6 | 14
CCC(C)n1c(NC(=O)c2ccccc2)c(C#N)c2nc3ccccc3nc21 (centres undefined) | -4 | 3 | -2 | 2 | 35* | 14 | 8
O=c1[nH]nc(NN=Cc2ccccc2OC(F)F)c(=O)[nH]1 | 11 | nt | nt | nt | nt | nt | nt
Cc1ccc(-c2[nH]c3cc(C(N)=O)ccc3c(=O)c2O)cc1 | nt | 0 | -20 | 11 | 29* | 24 | 23
O=C(O)c1ccc(/C=N\Nc2ccc(S(=O)(=O)N3CCOCC3)cc2[N+](=O)[O-])cc1 | nt | 1 | 6 | 0 | 8 | -3 | nt
SMILES | UCH37 inh | NR3A LBD binder | PAFAH2 FP inh | PAFAH1B2 inh | PAFAH1B3 inh | pPAFAH inh | PAFAH1B3 confirm | others
O=C1O/C(=C/c2ccccc2)c2ccccc21 | -20 | -28 | 19 | 4 | 0 | -2 | nt
O=[N+]([O-])c1cc(S(=O)(=O)N2CCCC2)ccc1NN=Cc1ccccn1 | 9 | nt | nt | nt | nt | nt | nt
CCN(c1ccccc1)c1cc2ccccc2c(=O)[nH]1 | nt | 3 | 7 | 13 | 26* | 3 | 8
COc1ccc(C=NNC(=O)c2ccc(CSc3nc(C)cc(C)n3)cc2)c(OC)c1OC | 3 | nt | nt | nt | nt | nt | nt
O=C(CCCn1c(=O)oc2ccccc21)NC1CCCCCC1 | 4 | nt | nt | nt | nt | 4 | nt
Cc1ccc(C=NNc2ncc(Cl)cc2Cl)s1 | 0 | nt | nt | nt | nt | nt | nt
CCN(CC)c1ccc(/C=N/NC(=O)Cc2nnc(NC(=O)Nc3ccccc3)s2)cc1 | nt | -2 | 16 | 19 | 35* | 20 | 26*
O=C(NN=Cc1ccoc1)c1ccc(Cl)cc1Cl | 1 | nt | nt | nt | nt | nt | nt
CC(=O)Oc1cccc(N2C(=O)c3cccc4c([N+](=O)[O-])ccc(c34)C2=O)c1 | -2 | -2 | 1 | 14 | 28* | 5 | 40*
Cc1cccc(C=NNC(=O)c2sccc2-n2cccc2)c1 | 3 | nt | nt | nt | nt | nt | nt
CC(=NNC(=O)CNC(=O)c1cccs1)c1ccco1 | 5 | nt | nt | nt | nt | nt | nt
C=CC(=O)Nc1ccc(Br)cc1 | 1 | -57 | -4 | 4 | 63* | 1 | 57*
Cc1occc1C(=O)NN=Cc1ccc(-c2ccccc2)cc1 | 1 | nt | nt | nt | nt | nt | nt
O=C(C1CC(Cl)CN1S(=O)(=O)c1ccc(Cl)cc1)N1CCOCC1 (centres undefined) | -1 | -1 | 12 | 7 | -3 | 3 | nt
CN(C)N=C/C=C1\CC/C(=C\c2ccc(F)c(F)c2)C1=O | 6 | nt | nt | nt | nt | nt | nt
COc1ccc(Cn2c(O)c(/C=N/NC(=O)c3cccnc3)c3ccccc3c2=O)cc1 | 0 | -3 | 19 | 13 | 26* | nt | 18
c1cc2c3c(cccc3c1)NC(c1ccc3c(c1)OCO3)N2 | -10 | 2 | 14 | 13 | 28* | 0 | 10
O=C(O)c1cccc(NC2=C(Cl)C(=O)c3ccccc3C2=O)c1 | 46* | 1 | 21 | 13 | 27* | nt | 23 | UCH37 reconfirm=25
COc1sc(SC)cc1C=NNC(=O)c1ccncc1 | 6 | nt | nt | nt | nt | nt | nt
Cc1cccc(C2Nc3cccc4cccc(c34)N2)c1 | -9 | -10 | 6 | 9 | 31* | 4 | 9
O=C(NN=Cc1cn(-c2cccs2)nc1-c1ccccc1)c1ccc(O)cc1 | -4 | nt | nt | nt | nt | nt | nt
O=C(Nc1ccccc1-c1nc2ccccc2[nH]1)c1ccc(S(=O)(=O)N2CCCCC2)cc1 | -14 | 7 | -50 | -23 | -32 | nt | nt
O=C(O)c1ccc(Nc2nc(-c3ccccc3)nc3ccccc23)cc1 | -43 | 4 | -9 | -3 | 2 | -7 | nt
Cc1csc(SCC(=O)NC(C)c2ccccc2)n1 (centres undefined) | 2 | 0 | 2 | 3 | -6 | 3 | nt
CCC(=O)Oc1ccc(C/C(=N\O)c2ccc(O)cc2O)o1 | nt | -3 | 18 | 16 | 27* | 20 | 38*
Cc1ccc(SCCC(=O)NN=Cc2ccncc2)cc1 | 2 | nt | nt | nt | nt | nt | nt
